Data set [1] can be described thus: AUC (0 to infinity) in male Wistar-Han rat at 0.4 mg/kg, iv. The note with it: plasma. Also on record: time infinity, dose 0.4 mg/kg, route intravenous. The class given is ADME, organism-based. The procedure, abridged: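 Jugular vein-cannulated male Wistar-Hannover rats (230-250 g), n = 3, fed ad libitum; 30 s tail-vein injection in 10% SEDDS:90% sterile dextrose, 1:1 propylene glycol:20 mM sodium phosphate (pH 7.4), or 10% propylene glycol:90% 20 mM sodium phosphate (pH 7.4). Blood via cannula to 24 h, K2EDTA plasma, LC-MS/MS against standard curve; non-compartmental AUC0-∞ by linear trapezoid rule.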

A short description of data set [2]: Intrinsic clearance in rat liver microsomes by LC-MS/MS analysis. The format is ADME. The following applies: read-out: CLH. The procedure, abridged:
(§1)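 Compound at 1 µM with liver microsomes (CYP 0.25 µM) in 0.1 M potassium phosphate, pH 7.4, at 37 °C. Final solvent was 0.975% acetonitrile and 0.025% DMSO. Mix prewarmed 5 min, then started with 1.3 mM NADPH; no-NADPH controls were run. Sampled at 0–60 min into acetonitrile and followed by LC-MS/MS for substrate loss. T1/2 was scaled to CLint by the well-stirred model.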
A general note: Liver microsomes are vesicles of endoplasmic reticulum, rich in cytochrome P450 enzymes.

A short description of data set [3]: Intrinsic clearance in human liver microsomes by LC-MS/MS analysis. The note with it: read-out: CLH. The format is ADME. The procedure, abridged: as §1
Data set [4] in a line: Lipophilicity, log D of the compound at pH 7.4 by shake-flask method. The note with it: buffer. The class given is physicochemical.
Data set [5] is described as follows: Terminal elimination half life in Wistar-Han rat at 0.4 mg/kg, iv. The class given is ADME, organism-based. On the set-up: dose 0.4 mg/kg, route intravenous. The following applies: in vivo, read-out: beta t1/2 (converted). The procedure, abridged: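 Jugular vein-cannulated male Wistar-Hannover rats (230–250 g, n = 3) received a tail-vein bolus over 30 s. Vehicle depended on compound: SEDDS/dextrose or propylene glycol/20 mM sodium phosphate pH 7.4. Blood was drawn at 0.03–24 h into K2EDTA and the plasma analyzed by LC-MS/MS. Non-compartmental analysis gave T1/2 = 0.693/|terminal ln-slope|.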

A short description of data set [6]: Plasma clearance in male Wistar-Han rat at 0.4 mg/kg, iv. The format is ADME, organism-based. Also on record: dose 0.4 mg/kg, route intravenous. The method, boiled down: (§2)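 Jugular vein-cannulated male Wistar-Hannover rats (230-250 g; n = 3) given a 30 s tail-vein bolus in SEDDS/dextrose or propylene glycol/20 mM sodium phosphate (pH 7.4) vehicles. Blood sampled 0.03–24 h via cannula into K2EDTA. Plasma proteins precipitated, LC-MS/MS. Non-compartmental: CLp = dose/AUC0-∞ (linear trapezoid); Vdss; T1/2 = 0.693/terminal log-linear slope.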

The nature of data set [7]: Volume of distribution at steady state in male Wistar-Han rat at 0.4 mg/kg, iv. The format is ADME, organism-based. On the set-up: dose 0.4 mg/kg, route intravenous. The note with it: in vivo, read-out: Vdss. The method, boiled down:
as §2

A short description of data set [8]: Terminal elimination half life in Wistar-Han rat at 2.9 mg/kg, po. The class given is ADME, organism-based. On the set-up: dose 2.9 mg/kg, route oral. The note with it: in vivo, read-out: beta t1/2 (converted). The procedure, abridged:
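Male Wistar-Hannover rats (230–250 g, n = 3), jugular-cannulated, were fasted overnight and dosed by oral gavage. Vehicle depended on compound: SEDDS/water or propylene glycol/sodium phosphate pH 7.4. Blood was collected at 0.083–24 h into K2EDTA and the plasma analyzed by LC-MS/MS. Terminal half-life came from the non-compartmental ln-concentration slope.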

Data set [9] in a line: AUC (0 to infinity) in male Wistar-Han rat at 2.9 mg/kg, po. The class given is ADME, organism-based. Also on record: time infinity, dose 2.9 mg/kg, route oral. The note with it: plasma. The method, boiled down:
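Jugular vein-cannulated male Wistar-Hannover rats (230-250 g), n = 3, fasted overnight and fed after the 4 h sample; oral dosing in the i.v. formulations, except the SEDDS formulation used 90% water. Serial blood 0.083–24 h, K2EDTA plasma, LC-MS/MS against standard curve; non-compartmental AUC0-∞ by linear trapezoid rule.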

Data set [10] in a line: Oral bioavailability in male Wistar-Han rat at 2.9 mg/kg. The class given is ADME, organism-based. The following applies: in vivo. The procedure, abridged: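 Male Wistar-Hannover rats (230-250 g, cannulated; n = 3) fasted overnight, fed after the 4 h sample, and dosed orally in the i.v. formulations or 10% SEDDS:90% water. Serial blood sampled 0.083–24 h into K2EDTA. Plasma measured by LC-MS/MS against a standard curve. Cmax and Tmax read from individual profiles; F = oral AUC0-∞ relative to i.v. AUC0-∞.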

Data set [11] is described as follows: Cmax in male Wistar-Han rat at 2.9 mg/kg, po. The format is ADME, organism-based. Also on record: dose 2.9 mg/kg, route oral. The note with it: in vivo. The method, boiled down:
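Jugular vein-cannulated male Wistar-Hannover rats (230-250 g), n = 3, fasted overnight and fed after the 4 h sample. Single oral dose in compound-specific vehicles (10% SEDDS:90% water, or propylene glycol with 20 mM sodium phosphate pH 7.4). Serial blood at 0.083–24 h into K2EDTA. Plasma protein-precipitated with internal standard and analysed by LC-MS/MS. Cmax read directly from individual concentration–time curves.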

Structures are written as SMILES. Where a SMILES comes first, the peptide text is derived from it. [ ]: non-standard residue; d: D form. NMeY = CN[C@@H](Cc1ccc(O)cc1)C(=O)O; NMeT = CN[C@H](C(=O)O)[C@@H](C)O; dNMeL = CN[C@H](CC(C)C)C(=O)O

Broadly, the AUC(0-inf) is the area under the concentration-time curve extrapolated to infinity. High values mean high exposure, low ones low exposure. One may read the logD as lipophilicity at a set pH, counting ionised and neutral species. The clearance is the rate of elimination divided by the concentration. One may read the bioavailability as the share of a dose that reaches the circulation, judged against a reference dose that is usually intravenous. High values mean much systemic uptake, low ones little systemic uptake. As usually defined, the Cmax is the peak of the concentration-time curve.

In the case of `CC(C)C[C@@H]1NC(=O)[C@H](Cc2ccc(O)cc2)N(C)C(=O)[C@H]2CCCN2C(=O)[C@H](CC(C)C)NC(=O)[C@H]([C@@H](C)O)N(C)C(=O)[C@@H](CC(C)C)N(C)C1=O` (cyclo(L[dNMeL][NMeT]L[dP][NMeY])), the values for the AUC(0-inf) in [1] and in [9] were 109 ng·h/mL and 201 ng·h/mL, respectively. Besides, the results for the CLint scaled in [2] and in data set [3] were 44 mL/min/kg and 89 mL/min/kg, respectively. The molecule further yielded a logD in [4] of 3.17. Also, the half-life is 61.8 min in data set [5] and 55.2 min in [8]. This molecule registered a clearance in data set [6] of 63.6 mL/min/kg. For the same molecule, the Vd in data set [7] turned out to be 3.8 L/kg. In data set [10], this molecule had a bioavailability of 23.8%. In [11], the highest concentration (Cmax) is 105 ng/mL.

(Values after ChEMBL document CHEMBL3217723, “Optimizing PK properties of cyclic peptides: the effect of side chain substitutions on permeability and clearance()” (Medchemcomm, 2012).)
